Test results reported in ChEMBL document CHEMBL3621166, “Synthesis, Structure-Activity Relationship, and Mechanistic Investigation of Lithocholic Acid Amphiphiles for Colon Cancer Therapy” (Medchemcomm, 2015).
Activity calls are given as the source filed them. The rule behind the calls is not given here.

Tests used:
[1] = Retention time of the compound by HPLC method; format: physicochemical
HCT-116 [2] = assay: Cytotoxicity against human HCT116 cells assessed as cell viability after 48 hrs by MTT assay; format: functional, cell-based; conditions: HCT-116, 48 h
[3] = Cytotoxicity against human DLD1 cells assessed as cell viability after 48 hrs by MTT assay; format: functional, cell-based; conditions: DLD-1, 48 h
[4] = Cytotoxicity against human HCT8 cells assessed as cell viability after 48 hrs by MTT assay; format: functional, cell-based; conditions: HCT-8, 48 h
[5] = Selectivity ratio of human DLD1 cells over CHO cells; format: cell-based; conditions: Chinese hamster (CHO), DLD1 cells versus CHO cells
[6] = Selectivity ratio of human HCT8 cells over CHO cells; format: ADME, cell-based; conditions: Chinese hamster (CHO), HCT8 cells versus CHO cells
A549 [7] = assay: Selectivity ratio of human HCT116 cells over human A549 cells; format: functional
A549 [8] = assay: Selectivity ratio of human DLD1 cells over human A549 cells; format: functional
A549 [9] = assay: Selectivity for human HCT8 cells over human A549 cells; format: functional
DLD-1 = assay: Inhibition of colony formation in human DLD1 cells at 15 to 50 uM after 2 weeks using crystal violet staining; format: functional, cell-based
Summary of the method: (§1)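 Cells plated at 200 per well and treated after 24 h adherence at 15, 25 or 50 μM. Colonies stained with crystal violet after 2 weeks and counted. Plating efficiency taken from untreated wells, survival fraction from treated colony counts. Two experiments in duplicate, mean ± SD.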

HCT-8 [10] = assay: Inhibition of colony formation in human HCT8 cells at 15 to 50 uM after 2 weeks using crystal violet staining; format: functional, cell-based; summary of the method: as §1
HCT-116 [11] = assay: Inhibition of colony formation in human HCT116 cells at 15 uM after 2 weeks using crystal violet staining; format: functional; conditions: HCT-116, 336 h
HCT-116 [12] = assay: Inhibition of colony formation in human HCT116 cells at 50 uM after 2 weeks using crystal violet staining; format: functional, cell-based; summary of the method: as §1
HCT-116 [13] = assay: Cell cycle arrest in human HCT116 cells assessed as accumulation at sub-G1 phase at 50 uM after 48 hrs using propidium iodide staining by FACS analysis; format: functional
[14] = Cell cycle arrest in human DLD1 cells assessed as accumulation at sub-G1 phase at 50 uM after 48 hrs using propidium iodide staining by FACS analysis; format: functional, cell-based; conditions: DLD-1
Summary of the method: (§2)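 Cells seeded at ~2 × 10^5 per well, treated after 24 h at 15, 25 and 50 μM for 48 h. Harvested by trypsin, washed in cold PBS and fixed in 70% ice-cold ethanol. RNase-treated 1 h at 37 °C, stained with propidium iodide (50 μg mL−1) 20 min at room temperature, and analysed by FACS. Triplicate, mean ± SD.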

[15] = Cell cycle arrest in human HCT8 cells assessed as accumulation at sub-G1 phase at 50 uM after 48 hrs using propidium iodide staining by FACS analysis; format: functional, cell-based; conditions: HCT-8; summary of the method: as §2
HCT-116 [16] = assay: Induction of apoptosis in human HCT116 cells assessed as late apoptotic cells at 15 uM after 48 hrs using annexin-V FITC and propidium iodide staining by flow cytometry (reference value: 1.59%); format: functional
HCT-116 [17] = assay: Induction of apoptosis in human HCT116 cells assessed as late apoptotic cells at 25 uM after 48 hrs using annexin-V FITC and propidium iodide staining by flow cytometry (reference value: 1.59%); format: functional
HCT-116 [18] = assay: Induction of apoptosis in human HCT116 cells assessed as late apoptotic cells at 50 uM after 48 hrs using annexin-V FITC and propidium iodide staining by flow cytometry (reference value: 1.59%); format: functional
HCT-116 [19] = assay: Induction of apoptosis in human HCT116 cells assessed as early apoptotic cells at 15 uM after 48 hrs using annexin-V FITC and propidium iodide staining by flow cytometry (reference value: 4.80%); format: functional
HCT-116 [20] = assay: Induction of apoptosis in human HCT116 cells assessed as early apoptotic cells at 25 uM after 48 hrs using annexin-V FITC and propidium iodide staining by flow cytometry (reference value: 4.80%); format: functional
HCT-116 [21] = assay: Induction of apoptosis in human HCT116 cells assessed as early apoptotic cells at 50 uM after 48 hrs using annexin-V FITC and propidium iodide staining by flow cytometry (reference value: 4.80%); format: functional
HCT-116 [22] = assay: Antitumor activity against human HCT116 cells xenografted in nude mouse assessed as reduction in tumor volume at 20 mg/kg after 6 days; format: functional; parameters: scale not given: the % may be the effect or the level left
HCT-116 [23] = assay: Induction of apoptosis in human HCT116 cells assessed as increased level of procaspase-8 at 10 uM by Western blot analysis; format: functional, cell-based
HCT-116 [24] = assay: Induction of apoptosis in human HCT116 cells assessed as decreased level of procaspase-8 at 50 uM by Western blot analysis; format: functional, cell-based
HCT-116 [25] = assay: Induction of apoptosis in human HCT116 cells assessed as increased level of cleaved caspase-7 at 10 to 50 uM by Western blot analysis; format: functional, cell-based
HCT-116 [26] = assay: Induction of apoptosis in human HCT116 cells assessed as increased level of cleaved caspase-3 at 10 to 50 uM by Western blot analysis; format: functional, cell-based
HCT-116 [27] = assay: Induction of apoptosis in human HCT116 cells xenografted in nude mouse assessed as increased level of cleaved caspase-3 at 20 mg/kg after 6 days by Western blot analysis relative to control; format: functional, organism-based
Summary of the method: (§3)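 Female nude mice, 6 weeks old, received 1.5 × 10^6 HCT-116 cells in the right flank. At ~750 mm3 mice were split into groups of 5 and dosed from day 19 at 20 mg kg−1 near the tumour, vehicle as control. Tumours were harvested at sacrifice on day 25 and homogenised in RIPA buffer. Equal protein loaded, transferred to PVDF, blocked in 5% milk/TBST, primary antibodies overnight at 4 °C, HRP secondary, ECL detection.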

HCT-116 [28] = assay: Induction of apoptosis in human HCT116 cells xenografted in nude mouse assessed as increased level of cleaved caspase-7 at 20 mg/kg after 6 days by Western blot analysis relative to control; format: functional, organism-based; summary of the method: as §3
HCT-116 [29] = assay: Induction of apoptosis in human HCT116 cells xenografted in nude mouse assessed as increased level of cleaved caspase-8 at 20 mg/kg after 6 days by Western blot analysis relative to control; format: functional, organism-based; summary of the method: as §3
HCT-116 [30] = assay: Ratio of lithocholic acid IC50 to compound IC50 for human HCT116 cells assessed as cell viability after 48 hrs by MTT assay; format: functional
HCT-8 [31] = assay: Ratio of lithocholic acid IC50 to compound IC50 for human HCT8 cells assessed as cell viability after 48 hrs by MTT assay; format: functional
[32] = Toxicity in RBC (unknown origin) assessed as hemolytic activity; format: cell-based, Erythrocyte; conditions: red blood cells
HCT-116 [33] = assay: Induction of apoptosis in human HCT116 cells assessed as apoptotic cells at 25 uM after 48 hrs using annexin-V FITC and propidium iodide staining by flow cytometry relative to lithocholic acid; format: functional
HCT-116 [34] = assay: Induction of apoptosis in human HCT116 cells assessed as apoptotic cells at 50 uM after 48 hrs using annexin-V FITC and propidium iodide staining by flow cytometry relative to lithocholic acid; format: functional
HCT-116 [35] = assay: Antitumor activity against human HCT116 cells xenografted in nude mouse assessed as reduction in tumor volume at 20 mg/kg measured up to 25 days; format: functional; parameters: scale not given: the % may be the effect or the level left
[36] = Selectivity ratio of human HCT116 cells over human THP1 cells; format: ADME, cell-based, HCT-116; conditions: HCT116 cells versus THP1 cells
[37] = Selectivity ratio of human DLD1 cells over human THP1 cells; format: ADME, cell-based, THP-1; conditions: DLD1 cells versus THP1 cells
[38] = Selectivity ratio of human HCT8 cells over human THP1 cells; format: ADME, cell-based, THP-1; conditions: HCT8 cells versus THP1 cells
[39] = Selectivity ratio of human HCT116 cells over CHO cells; format: cell-based; conditions: Chinese hamster (CHO), HCT116 cells versus CHO cells
HCT-116 [40] = assay: Inhibition of colony formation in human HCT116 cells at 15 to 50 uM after 2 weeks using crystal violet staining; format: functional, cell-based; summary of the method: as §1
HCT-116 [41] = assay: Cell cycle arrest in human HCT116 cells at 15 to 50 uM after 48 hrs using propidium iodide staining by FACS analysis; format: functional, cell-based; summary of the method: as §2
[42] = Cell cycle arrest in human DLD1 cells at 15 to 50 uM after 48 hrs using propidium iodide staining by FACS analysis; format: functional, cell-based; conditions: DLD-1; summary of the method: as §2
[43] = Cell cycle arrest in human HCT8 cells at 15 to 50 uM after 48 hrs using propidium iodide staining by FACS analysis; format: functional, cell-based; conditions: HCT-8; summary of the method: as §2

COC(=O)CC[C@@H](C)[C@H]1CC[C@H]2[C@@H]3CC[C@@H]4C[C@H](OC(=O)C[N+]56CCN(CC5)CC6)CC[C@]4(C)[C@H]3CC[C@]12C.[Cl-]
Retention_time [1]: 7.98 min
IC50 (HCT-116 [2]): 60.7 µM
IC50 [3]: 46.4 µM
IC50 [4]: 76.4 µM

COC(=O)CC[C@@H](C)[C@H]1CC[C@H]2[C@@H]3CC[C@@H]4C[C@H](OC(=O)CN5CCNCC5)CC[C@]4(C)[C@H]3CC[C@]12C
IC50 (HCT-116 [2]): 102 µM
IC50 [3]: 118 µM
IC50 [4]: 115 µM

COC(=O)CC[C@@H](C)[C@H]1CC[C@H]2[C@@H]3CC[C@@H]4C[C@H](OC(=O)C[N+]5(C)CCCCC5)CC[C@]4(C)[C@H]3CC[C@]12C.[Cl-]
selectivity ratio [5]: 5
selectivity ratio [6]: 5
selectivity ratio (A549 [7]): 2
selectivity ratio (A549 [8]): 2
selectivity ratio (A549 [9]): 2
inhibition (DLD-1): Active
inhibition (HCT-8 [10]): Active
inhibition at 15 µM (HCT-116 [11]): 50%
inhibition (HCT-116 [12]): Active
Activity (HCT-116 [13]): 80%
Activity [14]: 80%
Activity [15]: 40%
Activity (HCT-116 [16]): 12.47%
Activity (HCT-116 [17]): 15.78%
Activity (HCT-116 [18]): 26.63%
Activity (HCT-116 [19]): 9.04%
Activity (HCT-116 [20]): 23.57%
Activity (HCT-116 [21]): 41.19%
Activity (HCT-116 [22]): 75%
Activity (HCT-116 [23]): inactive
Activity (HCT-116 [24]): Active
Activity (HCT-116 [25]): Active
Activity (HCT-116 [26]): Active
Activity (HCT-116 [27]): Active
Activity (HCT-116 [28]): Active
Activity (HCT-116 [29]): Active
Ratio IC50 (HCT-116 [30]): 6
Ratio IC50 (HCT-8 [31]): 6
Retention_time [1]: 8.12 min
HC50 [32]: > 1 mM
Ratio (HCT-116 [33]): 1.3
Ratio (HCT-116 [34]): 2
Activity (HCT-116 [35]): 75%
IC50 (HCT-116 [2]): 11.7 µM
IC50 [3]: 13.7 µM
IC50 [4]: 14.7 µM
selectivity ratio [36]: 5
selectivity ratio [37]: 5
selectivity ratio [38]: 5
selectivity ratio [39]: 3

C[C@H](CCC(=O)O)[C@H]1CC[C@H]2[C@@H]3CC[C@@H]4C[C@H](O)CC[C@]4(C)[C@H]3CC[C@]12C [LITHOCHOLIC ACID]
inhibition (HCT-116 [40]): inactive
inhibition (DLD-1): inactive
inhibition (HCT-8 [10]): inactive
Activity (HCT-116 [41]): inactive
Activity [42]: inactive
Activity [43]: inactive
Activity (HCT-116 [16]): 8.88%
Activity (HCT-116 [17]): 11.54%
Activity (HCT-116 [18]): 13.15%
Activity (HCT-116 [19]): 10.21%
Activity (HCT-116 [20]): 18.79%
Activity (HCT-116 [21]): 21.89%
IC50 (HCT-116 [2]): 81.1 µM
IC50 [3]: 173 µM
IC50 [4]: 97.4 µM

COC(=O)CC[C@@H](C)[C@H]1CC[C@H]2[C@@H]3CC[C@@H]4C[C@H](OC(=O)C[n+]5ccc(N(C)C)cc5)CC[C@]4(C)[C@H]3CC[C@]12C.[Cl-]
Retention_time [1]: 7.9 min
IC50 (HCT-116 [2]): 13.2 µM
IC50 [3]: 17 µM
IC50 [4]: 59.1 µM

COC(=O)CC[C@@H](C)[C@H]1CC[C@H]2[C@@H]3CC[C@@H]4C[C@H](OC(=O)C[n+]5ccccc5)CC[C@]4(C)[C@H]3CC[C@]12C.[Cl-]
Retention_time [1]: 7.84 min
IC50 (HCT-116 [2]): 26.5 µM
IC50 [3]: 35.4 µM
IC50 [4]: 35.4 µM
